Assay results pooled from the literature.

Compound | species | medium | route | dose | setting | quantity | result
COc1ccc([C@@H]2CN(C(=O)[C@@H](O)CO)C[C@@]2(C)[C@@H](C)O)cc1OC1CN(c2ccc(C)cn2)C1 | human | plasma | oral | 5 mg | single dose, healthy volunteers | Vd/F | 46.4 L
C[C@@]1(c2cc(NC(=O)c3ccc(C#N)cn3)ccc2F)C=CSC(N)=N1 | human | plasma | oral | 10 mg | single dose | Vd/F | 210 L
CC(C)(C)c1ccc(O)c(CN(Cc2cc(C(C)(C)C)ccc2O)C2CCC(NC(N)=O)CC2)c1 (centres unmarked) | male C57BL/6 mouse | brain | intraperitoneal | 10 mg/kg | single dose | Cmax | 1070 ng/g
Cc1cc(Nc2cc(N3CCN(C)CC3)nc(/C=C/c3ccccc3)n2)n[nH]1 | human | plasma | oral | 200 mg/m² | multiple doses, patients | Vd/F | 907 L
CO[C@H]1CC[C@H](N2C(=O)CNc3ncc(-c4ccc(C(C)(C)O)nc4)nc32)CC1 | human | plasma | oral | 45 mg | patients | Vd/F | 186 L
CC(C)(Sc1ccncc1-c1ccc(C#N)c2ccccc12)C(=O)O | male human | plasma | oral | 5 mg | single dose, fed, healthy volunteers | Vd/F | 625 L
CCNCCCNC/C=C\CNCCCNCC | human | plasma | intravenous | 200 mg | patients, infusion | Vd | 0.56 L/kg
COc1cc(C(=O)NC2CCN(C)CC2)c(F)cc1Nc1ncc(C(F)(F)F)c(Oc2cccc3c2C(=O)N(C)C3)n1 | human | plasma | oral | 25 mg | multiple doses, once daily, patients | Vd/F | 520 L
